Reference: ChEMBL document CHEMBL4651341, “The discovery of a novel series of compounds with single-dose efficacy against juvenile and adult Schistosoma species” (PLoS Negl Trop Dis, 2021)
Converted amounts (≈) assume the structure as drawn.

How the values were obtained:
[1] = Partition coefficient of compound between n-octanol and PBS (pH7.4); assay type: physicochemical; conditions: octanol/water, pH 7.4
Outline: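 Shake-flask method using octanol and PBS pH 7.4, each pre-saturated with the other. Compound was shaken 2 h at 850 rpm, 25 °C, then the phases were separated by centrifugation and both layers diluted and analysed by LC-MS/MS. LogD = log(octanol AUC × relative dilution / buffer AUC).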

[2] = Solubility at 25 degC of compound (diluted from DMSO) in PBS at pH 7.4 determined after 24h (1h sonication, 22h shaking, 1h sonication) by LCMS/MS; assay type: physicochemical
Schistosoma mansoni [3] = assay: (§1) Concentration required to kill 50% of 42 day old worms 5 days after drug treatment.; assay type: functional, organism-based; conditions: Puerto Rican, 120 h
Outline: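 Adult S. mansoni were perfused from CD1 mice 6 weeks post-infection and washed. They were cultured 3 pairs per well in 1 mL DMEM with 2 mM glutamine, penicillin/streptomycin and 10% FCS […] at 37 °C, 5% CO2. Viability of individual worms was scored on day 5 (120 h).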

Schistosoma mansoni [4] = assay: Concentration required to kill 50% of 21 day old worms 5 days after drug treatment.; assay type: functional, organism-based; conditions: Puerto Rican, 120 h
Outline: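 Juvenile S. mansoni (Puerto Rican strain) were perfused from CD1 mice 3 weeks post-infection and washed. They were cultured 6–8 per well in 200 µL DMEM with 2 mM glutamine, penicillin/streptomycin and 10% FCS at 37 °C, 5% CO2. Viability of individual worms was scored on day 5 after dosing (120 h).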

[5] = Concentration required to kill 50% MRC-5 cells as detected by Alamar blue staining; assay type: toxicity, cell-based, MRC5; conditions: homo sapiens, read-out: TC50 (the source's name)
[6] = Concentration required to kill 50% MRC5 cells as detected by Alamar blue staining; conditions: homo sapiens, read-out: TC50 (the source's name)
[7] = Mean oral bioavailability in Swiss albino male mice at […] per compound (administered in a mixture of 5 compounds to 3 mice) assessed by LCMS/MS.; note: dose 2.5 mg/kg; assay type: ADME, organism-based; conditions: male, Swiss albino, mouse, in vivo, read-out: Bioavailability
[8] = Mean AUC inf in Swiss albino male mice at 1 mg/kg per compound (administered iv in a mixture of 5 compounds to 3 mice) assessed by LCMS/MS.; assay type: ADME, organism-based; conditions: male, Swiss albino, mouse, in vivo
Outline: (§2)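 Male Swiss albino mice (~30 g), 3 per experiment, mostly dosed as mixtures of 5 compounds iv via the lateral tail vein. Vehicle: 10% DMSO/90% 50 mM Na2HPO4 with 0.5% Tween-80. Blood sampled at 5, 15, 30 min and 1, 2, 4, 8, 24 h. Plasma stored at −20 °C and quantified by LC-MS after acetonitrile precipitation.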

[9] = Mean observed clearance in Swiss albino male mice at 1 mg/kg per compound (administered iv in a mixture of 5 compounds to 3 mice) assessed by LCMS/MS.; assay type: ADME, organism-based; conditions: male, Swiss albino, mouse, in vivo, read-out: Clearance (converted); outline: as §2
[10] = Mean volume of distribution at steady state in Swiss albino male mice at 1 mg/kg per compound (administered iv in a mixture of 5 compounds to 3 mice) assessed by LCMS/MS.; assay type: ADME, organism-based; conditions: mouse, in vivo, read-out: Volume
Outline: (§3)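 Male Swiss albino mice (~30 g), 3 per experiment, mostly dosed as mixtures of 5 compounds iv via the lateral tail vein. Vehicle: 10% DMSO/90% 50 mM Na2HPO4 with 0.5% Tween-80. Plasma stored at −20 °C and quantified by LC-MS after acetonitrile precipitation.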

[11] = Mean half-life in Swiss albino male mice at 1 mg/kg per compound (administered iv in a mixture of 5 compounds to 3 mice) assessed by LCMS/MS.; assay type: ADME, organism-based; conditions: mouse, in vivo; outline: as §3
[12] = Mean plasma concentration at 24h in Swiss albino male mice at […] per compound (administered orally in a mixture of 5 compounds to 3 mice) assessed by LCMS/MS.; assay type: ADME, organism-based; conditions: mouse, po
[13] = Mean plasma concentration at 4h in Swiss albino male mice at […] per compound (administered orally in a mixture of 5 compounds to 3 mice) assessed by LCMS/MS.; assay type: ADME, organism-based; conditions: mouse, po
[14] = Mean time to peak plasma concentration in Swiss albino male mice at […] per compound (administered orally in a mixture of 5 compounds to 3 mice) assessed by LCMS/MS.; assay type: ADME, organism-based; conditions: mouse, po
[15] = Plasma protein binding determined at 10uM by LC-MS/MS.; assay type: ADME, cell-free
Outline: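 Equilibrium dialysis of plasma spiked at 10 µM (0.1% DMSO) against PBS pH 7.4, 6 h at 37 °C, duplicates. Both chambers analysed by LC-MS/MS after acetonitrile precipitation. % free = buffer/plasma area ratio; recovery also calculated.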

[16] = Plasma protein binding determined at 1uM by LC-MS/MS.; assay type: ADME, cell-free
[17] = Percentage of parent compound remaining after incubation for 30 minutes with cyropreserved mouse hepatocytes at a concentration of 1uM compound and […], determined by LCMS; assay type: ADME, tissue-based, Hepatocyte; conditions: cryopreserved mouse hepatocytes, read-out: Stability
Outline: (§4)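 Compound was incubated at 1 µM final (2 µM working solution mixed 1:1 with hepatocyte suspension) in supplemented KHB pH 7.4. Conditions: 37 °C, 5% CO2, gentle mixing, duplicates. Reaction quenched with ice-cold acetonitrile containing standard; analysed by LC-MS/MS. % remaining = AUC at t / AUC at T0.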

Schistosoma haematobium = assay: Concentration required to kill 50% of 84 day old worms 5 days after drug treatment.; assay type: functional, organism-based; conditions: Egyptian, 120 h
Schistosoma japonicum = assay: as §1; assay type: functional, organism-based; conditions: Chinese, 120 h
[18] = Concentration required to kill 50% HepG2 cells as detected by MTT staining; assay type: toxicity, cell-based; conditions: homo sapiens, read-out: TC50 (the source's name)
[19] = Percentage of parent compound remaining after incubation for 30 minutes with cyropreserved human hepatocytes at a concentration of 1uM compound and 1 million cells/uL, determined by LCMS/MS; assay type: ADME, tissue-based, Hepatocyte; conditions: cryopreserved human hepatocytes, read-out: Stability; outline: as §4
[20] = Percentage of parent compound remaining after incubation for 90 minutes with cyropreserved mouse hepatocytes at a concentration of 1uM compound and […], determined by LCMS; assay type: ADME, tissue-based, Hepatocyte; conditions: cryopreserved mouse hepatocytes, read-out: Stability; outline: as §4
[21] = Concentration of drug in plasma at 24h following oral drug adminstration at given dose. Determined by LCMS/MS; assay type: ADME, organism-based; conditions: CD1, mouse
Outline: (§5)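 Plasma sampled from the mice of the efficacy experiments, each animal sampled once: one animal per group at 1, 4 and 8 h, two per group at 24 h. Plasma prepared by acetonitrile protein precipitation and analysed by LC-MS against a 10-point calibration line spiked in blank matrix, with QCs at three or more levels.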

[22] = Concentration of drug in plasma at 4h following oral drug adminstration at given dose. Determined by LCMS/MS; assay type: ADME, organism-based; conditions: CD1, mouse; outline: as §5
Schistosoma mansoni [23] = assay: Percentage of worms remaining following treatment of female CD1 mice infected with S. mansoni worms (21 day old - juvenile or 42 day old - adult) with compound by oral gavage. Worms were recovered by portal perfusion with citrate saline 8-14 days post treatment and counted. Percentages are from a mean of 5 or 6 animals.; assay type: functional, Mus musculus; design: concentration or dose not given beside the values
Outline: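 Female CD1 mice were infected subcutaneously with 150 cercariae and treated at day 21 (juvenile) or day 42 (adult). Single oral gavage, or two doses 12 h apart, given in 7% Tween-80/3% ethanol/water (sonicated) or in 1:19 DMSO:corn oil. Controls received vehicle only. Worm recoveries are group means, n = 5–6.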

[24] = Plasma protein binding determined at 10uM by LC-MS/MS.; conditions: human
[25] = Percentage of parent compound remaining after incubation for 90 minutes with cyropreserved human hepatocytes at a concentration of 1uM compound and 1 million cells/uL, determined by LCMS/MS; assay type: ADME, tissue-based, Hepatocyte; conditions: cryopreserved human hepatocytes, read-out: Stability; outline: as §4
[26] = Solubility at 25 degC of compound (diluted from DMSO) in FaSSIF at pH 6.5 (2.24 g/l of SIF powder [Na-taurocholate: 3.0mM, Lecithin:0.75mM, Pancreatin:10mg/ml], 0.42 g/l of NaOH, 4.4 g/l NaH₂PO₄ monobasic dihydrate, 6.19 g/l NaCl) determined after 24h (1h sonication, 22h shaking, 1h sonication) by LCMS/MS; assay type: physicochemical
[27] = Solubility at 25 degC of compound (diluted from DMSO) in FeSSIF at pH 5.0 (11.2 g/l of SIF powder [Na-taurocholate: 15.0mM, Lecithin:3.75mM, Pancreatin:40mg/ml], 4.04 g/l of NaOH, 8.65 g/l Glacial Acetic Acid, 11.87 g/l NaCl) determined after 24h (1h sonication, 22h shaking, 1h sonication) by LCMS/MS; assay type: physicochemical

| SMILES | Lipophilicity [1] | solubility kinetic at 24 h [2] [µM] | EC50 (Schistosoma mansoni [3]) [µM] | EC50 (Schistosoma mansoni [4]) [µM] | CC50 [5] [µM] | bioavailability [7] [%] | AUC(0-inf) [8] [ng·h/mL] | clearance [9] [mL/min/kg] | Vd [10] [L/kg] | half-life [11] [h] | concentration at 24 h [12] [ng/mL] | concentration at 4 h [13] [ng/mL] | Tmax [14] [h] | Binding ([15]; mouse) [%] | remaining at 0.5 h, 1 µM [17] [%] | CC50 [18] [µM] | Efficacy (Schistosoma mansoni [23]) [%] | also measured |
| --- | --- | --- | --- | --- | --- | --- | --- | --- | --- | --- | --- | --- | --- | --- | --- | --- | --- | --- |
| CC(C)c1cccc(-c2cn3c(-c4ccc(O)cc4)cnc3cn2)c1 | 3.62 = | 0.383 (≈ 0.126 µg/mL) | 1.34 | 1.5 | 30 | – | – | – | – | – | – | – | – | – | – | – | – | CC50 [6]: > 30 µM |
| COc1ccc(-c2c(C(C)C)nc3cnc(-c4cccc(C(F)(F)F)c4)cn23)cc1O | 3.63 = | 2.11 (≈ 0.902 µg/mL) | < 0.082 | 0.0659 | 21.9 | 7.84 | 105 | 79.2 | 5.13 | 1.92 | 0.1 | 3.5 | 0.25 | 99.93 | 36.2 | > 11.1 | – | Binding ([16]; human): 100%; Binding ([16]; mouse): 100%; EC50 (Schistosoma haematobium): 0.0612 µM; EC50 (Schistosoma japonicum): 0.085 µM |
| Fc1ccc(-c2cn3c(-c4ccc5[nH]ncc5c4F)c(C4CC4)nc3cn2)cc1C(F)(F)F | 4.7 = | 1.42 (≈ 0.647 µg/mL) | 0.0507 | 0.0361 | – | 95.8 | 2450 | 3.43 | 4.37 | 16.2 | 176 | 376 | 1 | 100 | 81.9 | 16.1 | 88 | remaining at 0.5 h, 1 µM [19]: 95.2%; Binding ([15]; human): 100%; remaining at 1.5 h, 1 µM [20]: 79.5%; concentration at 24 h [21]: 60.4 ng/mL; concentration at 4 h [22]: 75 ng/mL |
| COc1ccc(-c2cnc3cnc(-c4cccc(C(C)C)c4)cn23)cc1OC | 4.92 = | 2.62 (≈ 0.978 µg/mL) | 1.34 | 2.57 | 27.8 | – | – | – | – | – | – | – | – | – | – | – | – | Binding [24]: 99.985% |
| COc1ccc(-c2cnc3cnc(-c4cccc(C(C)C)c4)cn23)cc1O | 3.56 = | 2.29 (≈ 0.823 µg/mL) | 0.263 | 0.486 | 18.6 | – | – | – | – | – | – | – | – | – | 26.4 | – | – | CC50 [6]: 18.6 µM |
| CCc1nc2cnc(-c3ccc(F)c(C(F)(F)C(F)(F)F)c3)cn2c1-c1c(F)cc(O)cc1F | 6.33 = | 0.742 (≈ 0.362 µg/mL) | 0.00911 | 0.0136 | – | 83.2 | 2210 | 3.82 | 7.32 | 24.7 | 123 | 208 | 0.25 | 99.9935 | – | 7.23 | 49.1 | remaining at 1.5 h, 1 µM [25]: 41.7%; Binding ([15]; human): 99.9955%; remaining at 1.5 h, 1 µM [20]: 61.5%; solubility kinetic at 24 h [26]: 111 µM (≈ 54.1 µg/mL); solubility kinetic at 24 h [27]: 200 µM (≈ 97.5 µg/mL); concentration at 24 h [21]: 10.4 ng/mL; concentration at 4 h [22]: 104 ng/mL |
| O=C(C1CCCCC1)N1CC(=O)N2CCc3ccccc3C2C1 (stereo not drawn) [PRAZIQUANTEL] | – | – | 0.3 | 4.7 | > 50 | – | – | – | – | – | – | – | – | – | – | – | 79 | EC50 (Schistosoma haematobium): 0.0844 µM; EC50 (Schistosoma japonicum): 0.161 µM |
